Reference: PMC4285304 (Journal of Thrombosis and Haemostasis, 2014)
Where two headings read alike, the source gives them in different places.

Legend:
[1] = test system: tissue factor-induced thrombin generation in normal human platelet-poor plasma; experiment: Thrombin generation assay; assay type: biochemical; settings: for maximal increase in Cmax over baseline / maximal increase in ETP over baseline: absence of rhs-TM, lower concentration range, not significant; for Cmax increase vs. control / ETP increase vs. control: presence of rhs-TM 10 nmol L^−1; for IC50: normal human PPP
In short: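 Citrated blood (3.12%, 1/10 vol) came from unmedicated healthy donors; PPP was prepared at 1000× g for 20 min at room temperature. Individual-donor PPP was spiked with increasing test compound concentrations (3–948 or 3–1090 nmol L−1) or vehicle, with or without rhs-TM (final 10 nmol L−1). TF was 1.67 pmol L−1 and phospholipid 1.33 μmol L−1 (final). After 5 min at 37 °C, FluCa was added. Calibrated thrombogram gave Cmax and ETP; n = 8–12.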

[2] = test system: thrombin generation in protein C-deficient human plasma; experiment: Thrombin generation assay; assay type: biochemical; settings: absence or presence of rhs-TM
In short: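 Lyophilised protein C-deficient human plasma was spiked with increasing test compound concentrations or vehicle, with or without rhs-TM (final 10 nmol L−1). Thrombin generation was triggered with TF 1.67 pmol L−1 and phospholipid 1.33 μmol L−1 (final), incubated 5 min at 37 °C, and started with FluCa (HEPES, CaCl2, fluorogenic substrate). Fluorescence was calibrated per sample; Cmax and ETP were derived; n = 3.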

[3] = test system: prothrombin fragment 1+2 generation in protein C-deficient human plasma; experiment: Prothrombin fragment 1+2; assay type: biochemical; settings: presence of TM
In short: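 Protein C-deficient human plasma was spiked with test compound (increasing concentrations) or vehicle plus rhs-TM (final 10 nmol L−1), then defibrinated with PefablocFG (final 6 mg mL−1). The CAT-type TF/phospholipid trigger was used, started with Fluo-buffer (HEPES, CaCl2, 5% DMSO, no substrate) and stopped after 12 min with PPACK (final 10 μmol L−1). Samples went into EDTA (final 100 mmol L−1) at 4 °C and were stored at −20 °C. F1+2 was measured by ELISA.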

[4] = test system: prothrombin fragment 1+2 generation in normal human platelet-poor plasma; experiment: Prothrombin fragment 1+2; assay type: biochemical; settings: for F1+2 increase: same concentration range as by the CAT method (melagatran 119–474, dabigatran 136–545 nmol L^−1); for IC50: read-out: F1+2 generation IC50, normal human PPP
plasma fibrinogen = experiment: Tissue factor-induced hypercoagulability in rats: fibrinogen levels; assay type: in vivo; settings: rat
thrombin bound to TM = settings: cited from earlier work
[5] = test system: activated partial thromboplastin time; experiment: Activated partial thromboplastin time; assay type: in vivo; settings: rat, 15 minutes after drug, 10 minutes after TF
In short: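 Male Wistar rats (227–273 g) were fasted overnight and anaesthetised with i.p. pentobarbital-Na (80–100 mg kg−1). Test compound in 0.9% NaCl (0.001–0.3 mg kg−1) or vehicle (1 mL kg−1) was given i.v., then 5 min later recombinant TF (8 mg kg−1) or vehicle (sham) was given as a slow i.v. bolus. Citrated aortic blood was drawn 10 min after TF. APTT was measured on PPP by ball coagulometer, as fold over baseline; n = 10.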

[6] = test system: thrombin–antithrombin (TAT) complex; experiment: Tissue factor-induced hypercoagulability in rats: plasma TAT levels; assay type: in vivo; settings: rat; for effect on TF-induced increase in TAT levels: 0.3 mg kg^−1 i.v., 10 minutes after TF 8 mg kg^−1
platelet count = experiment: Tissue factor-induced hypercoagulability in rats: platelet count; assay type: in vivo; settings: rat
[7] = Plasma concentrations of rivaroxaban and melagatran in rats; assay type: in vivo; settings: rat, 15 minutes after drug, 10 minutes after TF
prothrombin time = experiment: Prothrombin time; assay type: in vivo; settings: rat; for PT prolongation: 15 minutes after drug, 10 minutes after TF
In short: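 Rats (male Wistar, 227–273 g) were fasted overnight and anaesthetised with i.p. pentobarbital-Na (80–100 mg kg−1). Test compound in PEG:H2O:glycerol (996:100:60 g), 0.001–0.3 mg kg−1, or vehicle (1 mL kg−1) was given i.v. After 5 min, TF (8 mg kg−1) or vehicle (sham) was given as a slow i.v. bolus. Citrated aortic blood was taken 10 min later. PT on PPP by ball coagulometer, expressed as fold over baseline; n = 10.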

[8] = test system: mortality of treated animals; settings: TF-induced hypercoagulation; cited from earlier work
[9] = read-out: Cmax IC50, peak thrombin generation, +TM (rhs-TM 10 nmol L^−1)
[10] = read-out: Cmax IC50, peak thrombin generation, −TM (absence of rhs-TM)
[11] = read-out: ETP IC50, endogenous thrombin potential, +TM (rhs-TM 10 nmol L^−1)
[12] = read-out: ETP IC50, endogenous thrombin potential, −TM (absence of rhs-TM)
[13] = presence of rhs-TM 10 nmol L^−1
[14] = melagatran at 119–474 nmol L^−1
[15] = whole dose range tested (0.001–0.3 mg kg^−1 i.v.)

SMILES	maximal increase in Cmax over baseline [1] [%]	maximal increase in ETP over baseline [1] [%]	IC50 [1, 9] [µM]	IC50 [1, 10] [µM]	IC50 [1, 11] [µM]	IC50 [1, 12] [µM]	increase in ETP or Cmax [2]	generation of F1+2 [3]	F1+2 increase [4, 13]	IC50 ([4]; absence of rhs-TM) [µM]	increase in the affinity of the thrombin inhibitor for the thrombin bound to TM (thrombin bound to TM)	effect on TF-induced increase in TAT levels [6]	other results
[H]/N=C(/N)c1ccc(NCc2nc3cc(C(=O)N(CCC(=O)O)c4ccccn4)ccc3n2C)cc1 [Dabigatran]	11	5	> 1.09	0.976 ± 0.071	> 1.09	0.722 ± 0.044	No increase	concentration-dependently inhibited	1.6–1.9 fold	0.387 ± 0.063			Cmax increase vs. control ([1]; dabigatran at 68–545 nmol L^−1): 2.0–3.3 fold; ETP increase vs. control ([1]; dabigatran at 136–545 nmol L^−1): 2.2–2.6 fold
N=C(N)c1ccc(CNC(=O)[C@@H]2CCN2C(=O)[C@H](NCC(=O)O)C2CCCCC2)cc1 [Melagatran]	8	6	> 0.95	0.94 ± 0.079	> 0.95	0.732 ± 0.043	No increase	concentration-dependently inhibited	1.8–2.0 fold	0.368 ± 0.04	twofold increase	reduced	Cmax increase vs. control [1, 14]: 2.2–2.7 fold; ETP increase vs. control [1, 14]: 1.9–2.2 fold; fibrinogen levels (plasma fibrinogen; 0.03 mg kg^−1 i.v., TF control 2.34 ± 0.08 g L^−1, P < 0.001): 1.41 ± 0.20 g/L; APTT prolongation ([5]; 0.001 mg kg^−1 i.v.): 1.26 ± 0.05 x-fold over baseline; APTT prolongation ([5]; 0.003 mg kg^−1 i.v.): 1.34 ± 0.05 x-fold over baseline; APTT prolongation ([5]; 0.01 mg kg^−1 i.v.): 1.68 ± 0.03 x-fold over baseline; APTT prolongation ([5]; 0.03 mg kg^−1 i.v.): 2.17 ± 0.23 x-fold over baseline; APTT prolongation ([5]; 0.1 mg kg^−1 i.v.): 2.08 ± 0.18 x-fold over baseline; APTT prolongation ([5]; 0.3 mg kg^−1 i.v.): 3.11 ± 0.27 x-fold over baseline; TAT increase vs. TF control ([6]; 0.01 mg kg^−1 i.v., P < 0.01): 1.6 fold; platelet count (platelet count; 0.01 mg kg^−1 i.v., TF control 644 × 10^3 μL^−1): 559000 µL⁻¹; Plasma concentration ([7]; 0.01 mg kg^−1 i.v.): 0.0192 ± 0.0009 µg/mL; Plasma concentration ([7]; 0.3 mg kg^−1 i.v.): 0.5247 ± 0.0261 µg/mL
O=C(NC[C@H]1CN(c2ccc(N3CCOCC3=O)cc2)C(=O)O1)c1ccc(Cl)s1 [Rivaroxaban]			0.044 ± 0.006	0.066 ± 0.005	0.057 ± 0.008	0.697 ± 0.106		concentration-dependently inhibited		0.012 ± 0.007		complete inhibition	fibrinogen concentration (plasma fibrinogen; [15]): not affected; PT prolongation (prothrombin time; 0.001 mg kg^−1 i.v.): 1.00 ± 0.04 x-fold over baseline; PT prolongation (prothrombin time; 0.003 mg kg^−1 i.v.): 1.02 ± 0.02 x-fold over baseline; PT prolongation (prothrombin time; 0.01 mg kg^−1 i.v.): 0.96 ± 0.02 x-fold over baseline; PT prolongation (prothrombin time; 0.03 mg kg^−1 i.v.): 1.03 ± 0.02 x-fold over baseline; PT prolongation (prothrombin time; 0.1 mg kg^−1 i.v.): 1.26 ± 0.06 x-fold over baseline; PT prolongation (prothrombin time; 0.3 mg kg^−1 i.v.): 1.92 ± 0.05 x-fold over baseline; prolongation of PT over the dose range (prothrombin time; dose range 0.001–0.3 mg kg^−1 i.v.): 1.0–1.9 fold over baseline; IC50 [4, 13]: 0.014 ± 0.007 µM; platelet count (platelet count; [15]): not affected
N=C(N)NCCCNC(=O)[C@@H]1CCCCN1C(=O)[C@@H](CC1CCCCC1)NCC(=O)O [inogatran]											twofold increase		
CCOC(=O)CN[C@@H](C(=O)N1CC[C@H]1C(=O)NCc1ccc(/C(N)=N\O)cc1)C1CCCCC1 [ximelagatran]													mortality rate, dose-dependent [8]: up to 67%; mortality rate, time-dependent [8]: ≤ 88%
